Measured values published in ChEMBL document CHEMBL1130405, “Cross-linking and sequence specific alkylation of DNA by aziridinyl quinones. 2. Structure requirements for sequence selectivity” (J Med Chem, 1997).
pIC50: −log10 of the molar value.

What follows are molecules tested on K562 (assay: In vitro cytotoxicity tested against human chronic leukemia K562 cells).
Type: functional, cell-based
In short: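 Human K562 chronic myeloid leukaemia cells, kept in log-phase suspension in RPMI 1640 with 10% horse serum at 37 °C, 5% CO2. Seeded at 600 cells/well and given continuous drug exposure for 5 days. Growth was read by MTT absorbance at 540 and 640 nm. Inhibition of growth was plotted against concentration, in triplicate at each concentration.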

Compound	pIC50
O=C1C=C(N2CC2)C(=O)C(Cl)=C1N1CC1	8.28
CC1=CC(=O)C(N2CC2)=CC1=O	6.67
O=C1C=C(N2CC2)C(=O)C(N2CC2)=C1N1CC1 [TRIAZIQUONE]	8.54
O=C1C=C(N2CC2)C(=O)C(c2ccccc2)=C1N1CC1	8.51
CCOC(=O)NC1=C(N2CC2)C(=O)C(NC(=O)OCC)=C(N2CC2)C1=O [DIAZIQUONE]	7.20
O=C1C=C(N2CC2)C(=O)C=C1N1CC1	8.08
OCC/N=C1C(O)=C(N2CC2)/C(=N\CCO)C(O)=C/1N1CC1	6.80
O=C1C(I)=C(N2CC2)C(=O)C(I)=C1N1CC1	7.30
O=C1C(Cl)=C(N2CC2)C(=O)C(Cl)=C1N1CC1	7.34
Cc1ccc(C2=C(N3CC3)C(=O)C=C(N3CC3)C2=O)cc1	8.32
CC1=C(C)C(=O)C(N2CC2)=CC1=O	6.62
O=C1C(F)=C(N2CC2)C(=O)C(F)=C1N1CC1	8.00
CC1=CC(=O)C(N2CC2)=C(C)C1=O	6.32
O=C1C=C(N2CC2)C(=O)C(I)=C1N1CC1	7.90
CC1=C(N2CC2)C(=O)C(C)=C(N2CC2)C1=O	8.74
O=C1C=C(N2CC2)C(=O)C(c2ccc(Oc3ccccc3)cc2)=C1N1CC1	6.77
CC1=C(N2CC2)C(=O)C(Cl)=C(N2CC2)C1=O	7.12
O=C1C=C(N2CC2)C(=O)C(Br)=C1N1CC1	8.14
O=C1C(c2ccccc2)=C(N2CC2)C(=O)C(c2ccccc2)=C1N1CC1	7.17
O=C1C(F)=C(N2CC2)C(=O)C(N2CC2)=C1F	7.41
O=C1C(N2CC2)=C(N2CC2)C(=O)C(N2CC2)=C1N1CC1	8.24
O=C1C(Br)=C(N2CC2)C(=O)C(Br)=C1N1CC1	7.38
